Measurements: ChEMBL document CHEMBL3612047, “Synthesis, antiproliferative activity and possible mechanism of action of novel 2-acetamidobenzamides bearing the 2-phenoxy functionality” (Bioorg Med Chem, 2015)

Key:
K562 [1] = experiment: Growth inhibition of human K562 cells at 10 uM incubated for 24 hrs by trypan blue dye exclusion assay; assay type: functional; details: K562, 24 h, read-out: GI
Method in brief: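 K562 cells in medium with 5% FBS at 37 °C, 5% CO₂. About 2 × 10⁵ cells/mL cultured 24 h, then compound added at 10 μM. After 24 h exposure, cells counted by hemocytometer and viability scored by trypan blue exclusion, reported as percent growth inhibition.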

[2] = Cytotoxicity against human HuDe cells incubated for 72 hrs by MTT assay; assay type: cell-based
Method in brief: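 HuDe primary culture from human epidermis, seeded at 2 × 10⁴ cells/mL. Test drugs at different concentrations, or 0.1% DMSO, added 24 h after seeding, with 72 h exposure. MTT (5 mg/mL in PBS) then applied for 3 h at 37 °C. Formazan solubilized with isopropanol/triton X-100/HCl and read at 570 nm with 690 nm blank.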

K562 [3] = experiment: Growth inhibition of human K562 cells incubated for 24 hrs by trypan blue dye exclusion assay; assay type: functional, cell-based; details: K562, 24 h
Method in brief: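 K562 cells, about 2 × 10⁵ cells/mL, precultured 24 h, then exposed 24 h to a range of compound concentrations. Viable cells counted by hemocytometer with trypan blue exclusion to derive IC₅₀.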

K562 [4] = experiment: Selectivity index, ratio of IC50 for human HuDe cells to IC50 human K562 cells
Method in brief: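 Index taken as the ratio of HuDe to K562 IC₅₀. For K562: about 2 × 10⁵ cells/mL, compounds added at graded concentrations, viable count by trypan blue exclusion with a hemocytometer after 24 h. For HuDe primary epidermal cells: 2 × 10⁴ cells/mL, drugs or 0.1% DMSO added 24 h after seeding, MTT read at 570 nm (690 nm blank) after 72 h.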

[5] = Growth inhibition of human NCI60 cells assessed as cell growth level at 10 uM by NCI standard protocol based method; assay type: functional; design: scale not given: the % may be the effect or the level left
Method in brief: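 NCI 60-cell-line screen (leukemia, lung, colon, melanoma, renal, ovarian, brain, breast, prostate) run to the NCI standard protocol. Single high dose of 10⁻⁵ M, read as growth percent. Mean graph midpoint is the arithmetic mean over all lines tested.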

Row | SMILES | inhibition of growth at 10 µM (K562 [1]) | IC50 [2] | IC50 (K562 [3]) | Ratio IC50 (K562 [4]) | Activity [5]
1 | Cc1ccc(NC(=O)COc2ccccc2C)c(C(N)=O)c1 | 45.6% | – | – | – | –
2 | NC(=O)c1cc(I)ccc1NC(=O)COc1ccc(Cl)cc1Cl | 74.7% | 33.8 µM | 6.9 µM | 4.9 | 87.28%
3 | COc1cc(NC(=O)COc2cccc(Cl)c2Cl)c(C(N)=O)cc1OC | 17.7% | – | – | – | –
4 | NC(=O)c1ccccc1NC(=O)COc1ccccc1 | 57.4% | 523 µM | 8.9 µM | 58.76 | –
5 | NC(=O)c1ccccc1NC(=O)COc1cccc(Cl)c1Cl | < 10% | – | – | – | –
6 | Cc1ccc(NC(=O)COc2cccc(Cl)c2Cl)c(C(N)=O)c1 | 30.8% | – | – | – | –
7 | NC(=O)c1cccc(NC(=O)COc2ccccc2)c1 | < 10% | – | – | – | –
8 | COc1cc2c(c(OC)c1OC)-c1ccc(OC)c(=O)cc1[C@@H](NC(C)=O)CC2 [COLCHICINE] | 63.6% | – | – | – | –
9 | Cc1ccccc1OCC(=O)Nc1ccc(Cl)cc1C(N)=O | 75.9% | 27.3 µM | 1.61 µM | 16.96 | –
10 | NC(=O)c1cc(Cl)ccc1NC(=O)COc1ccc(Cl)cc1Cl | 18.8% | – | – | – | –
11 | Cc1ccc(NC(=O)COc2ccccc2)c(C(N)=O)c1 | 72% | 99.3 µM | 4.7 µM | 21.13 | –
12 | COc1ccc(NC(=O)COc2ccccc2C)c(C(N)=O)c1 | 40.1% | – | – | – | –
13 | Cc1ccc(OCC(=O)Nc2ccc(I)cc2C(N)=O)cc1 | 49.8% | 356 µM | 10 µM | 35.57 | –
14 | Cc1ccccc1OCC(=O)Nc1ccccc1C(N)=O | 19.7% | – | – | – | –
15 | Cc1ccc(NC(=O)COc2ccc(Cl)cc2Cl)c(C(N)=O)c1 | 35.4% | – | – | – | –
16 | Cc1ccc(OCC(=O)Nc2ccccc2C(N)=O)cc1 | < 10% | – | – | – | –
17 | NC(=O)c1ccc(NC(=O)COc2ccccc2)cc1 | 23.7% | – | – | – | –
18 | Cc1ccc(OCC(=O)Nc2ccc(C)cc2C(N)=O)cc1 | 30.3% | – | – | – | –
19 | NC(=O)c1ccccc1NC(=O)COc1ccc(Cl)cc1Cl | < 10% | – | – | – | –
20 | Cc1ccc(OCC(=O)Nc2ccc(Cl)cc2C(N)=O)cc1 | 24.1% | – | – | – | –
21 | COc1ccc(NC(=O)COc2ccc(C)cc2)c(C(N)=O)c1 | 48.1% | – | – | – | –
